Sampled rows, rich in hits. Any-hit rate of the full collection: about 2.6%.
SENP8 block-1: SENP8 (human) protease inhibition | 0.64% of 360,000 active | Q96LD8 | recombinant SENP8, Nedd8 substrate fluorescence | inhibition, % at 20 µM; in the data active = inhibition mostly above about 40%, no sharp cut-off; inactive = mostly below about 27%
Target sequence (Q96LD8 whole entry, looked up): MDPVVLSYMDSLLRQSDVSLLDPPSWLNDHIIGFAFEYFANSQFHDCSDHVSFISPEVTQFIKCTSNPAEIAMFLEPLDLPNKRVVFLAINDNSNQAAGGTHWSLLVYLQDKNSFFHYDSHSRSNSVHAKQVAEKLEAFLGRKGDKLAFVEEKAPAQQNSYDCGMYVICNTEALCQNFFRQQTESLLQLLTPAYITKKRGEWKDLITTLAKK
SENP1 FRET inh: blocks the human SENP1 SUMO protease catalytic domain. recombinant SENP1 catalytic domain, CyPet-SUMO1-YPet FRET cleavage. 0.21% of 360,000 active. inhibition, % at 10 µM. Q9P0U3;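 active = inhibition at least 30% at 10 µM, raw YFP signal under a set limit, fluorescence ratio 0.5 to 1.5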;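 also: 0% = enzyme with DMSO and 100% = no enzyme wells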
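Compound: 10 µM single point, 0.5% DMSO; Test system: hSENP1 catalytic domain, recombinant; Timing: 50 min reaction at room temperature; Technique: FRET, CFP and YFP emission; Control set: no-enzyme wells low, DMSO-plus-enzyme wells high control.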
SENP6 inh: SENP6 protease inhibition | Recombinant SENP6 catalytic domain, aminoluciferin luminescence | inhibition, % at 10 µM | 1.8% of 330,000 active | AID 2599;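 active = inhibition above about 50% at the single tested dose, limit read from the data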;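 also: plate controls were DMSO wells with enzyme for no effect and DMSO wells lacking enzyme for full effect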
SENP8 block-2: SENP8 protease inhibition. Q96LD8. 1.2% of 330,000 active. purified SENP8, Z-RLRGG-aminoluciferin cleavage, luminescence. inhibition, % at 10 µM; in the data active = inhibition above about 50%
SENP7 inh: inhibitors of human SENP7 protease; Q9BQF6; recombinant SENP7, Z-RLRGG-aminoluciferin luminescence, 40 min; inhibition, % at 5 µM; 1.5% of 330,000 active; AID 434973;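 active = inhibition above about 50% at the single test dose, limit read from the data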;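 also: plate controls were DMSO with enzyme for no effect and no enzyme buffer wells for full effect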
Platelet DG rel: platelet dense granule release activity; human platelet-rich plasma, SFLLRN dense granule ATP release, luminescence; inhibition, %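 (compounds screened at 7.5 µM in platelet-rich plasma)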; 0.22% of 300,000 active;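 active = mean replicate score, as percent of positive control, at or above 50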
SENP8 conf: human SENP8 inhibition, confirmed; shares compounds with SENP7 inh; Recombinant SENP8, Z-RLRGG-aminoluciferin luminescence, 60 min; inhibition, % at 12.5 µM; 40% of 6,200 active;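 active = mean inhibition across replicates above about 50%, limit read from the data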
SENP6 conf: human SENP6 inhibition, confirmed. shares compounds with SENP7 inh. recombinant SENP6, Z-RLRGG-aminoluciferin luminescence. inhibition, % at 12.5 µM. 58% of 6,200 active. AID 488915
SENP7 confirm: human SENP7 inhibition, confirmed | shares compounds with SENP7 inh | recombinant SENP7, Z-RLRGG-aminoluciferin luminescence, 40 min | 69% of 6,200 active | inhibition, % at 12.5 µM
Casp3 SENP sel: inhibits human caspase-3 in SENP selectivity test; shares compounds with SENP7 inh; purified caspase-3, Z-DEVD-aminoluciferin luminescence, 60 min; inhibition, % at 12.5 µM; 60% of 6,200 active; AID 488918;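 active = mean inhibition above about 50%, limit read from the data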;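 also: plate controls were enzyme with DMSO for no effect and wells without caspase-3 for full effect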
Target sequence (P42574 28-227 limits assumed): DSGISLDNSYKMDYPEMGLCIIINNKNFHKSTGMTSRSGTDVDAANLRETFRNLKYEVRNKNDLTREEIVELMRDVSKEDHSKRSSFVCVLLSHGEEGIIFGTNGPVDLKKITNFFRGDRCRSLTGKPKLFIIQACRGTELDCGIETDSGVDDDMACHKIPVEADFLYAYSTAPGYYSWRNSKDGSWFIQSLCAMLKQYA
Luc interf: interferes with luciferase luminescence in SENP counter-screen; 39% of 6,200 active; shares compounds with SENP7 inh; Pre-incubated SENP8/Z-RLRGG-aminoluciferin, luciferase luminescence interference; AID 488919; inhibition, % at 12.5 µM;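 active = mean inhibition above about 50% when retested at one dose, limit read from the data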;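 also: plate controls were DMSO wells with completed reaction for no effect and substrate without enzyme for full effect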
An asterisk follows results filed as active.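 The calls were made as follows, unless noted: active = mean inhibition above about 50% in the one-dose retest (limit read from the data); inactive = the rest.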

`O=C(Nc1nc2ccccc2[nH]1)c1cccc(F)c1` gave SENP8 block-1 -4, SENP1 FRET inh 0, SENP6 inh 91*, SENP8 block-2 82*, SENP7 inh 91*, Platelet DG rel 10, SENP8 conf 8, SENP6 conf 84*, SENP7 confirm 98*, Casp3 SENP sel 92* and Luc interf 33.
FC(F)(F)c1ccccc1NC(=S)Nc1cccc2cnccc12 was read as SENP8 block-1 -119 and SENP1 FRET inh -7.
COc1cc(NC(=O)c2ccccc2)cc(OC)c1 was read as SENP8 block-1 5, SENP1 FRET inh 1, SENP6 inh 54*, SENP8 block-2 12, SENP7 inh 47, Platelet DG rel 14, SENP8 conf 18, SENP6 conf 18, SENP7 confirm 68*, Casp3 SENP sel 65* and Luc interf 49.
CC(=O)c1cccc(NC(=O)c2ccc(OC3CSC3)cc2)c1 was read as SENP8 block-1 7, SENP1 FRET inh 1, SENP6 inh -13, SENP8 block-2 5, SENP7 inh 40 and Platelet DG rel -1.
COc1ccc(-c2cc(-c3ccc(OC)cc3)[nH]n2)cc1 was read as SENP8 block-1 12, SENP1 FRET inh 0, SENP6 inh -19, SENP8 block-2 6, SENP7 inh -1 and Platelet DG rel -1.
`Clc1ccc(-c2cc3ccccc3[nH]2)cc1` gave SENP8 block-1 -278, SENP1 FRET inh -7, SENP6 inh 71*, SENP8 block-2 31, SENP7 inh 44, Platelet DG rel 0, SENP8 conf 11, SENP6 conf 42, SENP7 confirm 78*, Casp3 SENP sel 11 and Luc interf 26.
Screening O=C(Nc1cccnc1)c1cc(-c2ccco2)on1 returned SENP8 block-1 18, SENP1 FRET inh -1, SENP6 inh 49, SENP8 block-2 23, SENP7 inh 58*, Platelet DG rel 4, SENP8 conf 40, SENP6 conf 39, SENP7 confirm 64*, Casp3 SENP sel 79* and Luc interf 1.
Screening Brc1cccc(-c2nnc(-c3ccccc3)o2)c1 returned SENP8 block-1 15, SENP1 FRET inh -2, SENP6 inh 87*, SENP8 block-2 70*, SENP7 inh 79*, SENP8 conf 49, SENP6 conf 71*, SENP7 confirm 93*, Casp3 SENP sel 59* and Luc interf 17.
`C=CCn1c2ccccc2c(=O)c2cc(C#Cc3ccccn3)ccc21` gave SENP8 block-1 -498, SENP1 FRET inh -30, SENP6 inh 72*, SENP8 block-2 56*, SENP7 inh 43, SENP8 conf 61*, SENP6 conf 66*, SENP7 confirm 82*, Casp3 SENP sel 40 and Luc interf 32.
For Cc1ccnc(NC(=O)c2ccc3c(c2)S(=O)(=O)c2ccccc2C3=O)c1 the results were SENP8 block-1 39, SENP1 FRET inh 2, SENP6 inh 87*, SENP8 block-2 84*, SENP7 inh 92*, Platelet DG rel 26, SENP8 conf 11, SENP6 conf 6, SENP7 confirm 97*, Casp3 SENP sel 64* and Luc interf 13.
COc1ccc(/C=C/C(=O)c2ccc3c(c2)OCO3)c(OC)c1 was read as SENP8 block-1 -112, SENP1 FRET inh -91, SENP6 inh 84*, SENP8 block-2 45, SENP7 inh 83*, Platelet DG rel 25, SENP8 conf 87*, SENP6 conf 78*, SENP7 confirm 94*, Casp3 SENP sel 50 and Luc interf 66*.
Screening CCOc1ccc(-c2nnc(-c3cccs3)o2)cc1 returned SENP8 block-1 -284, SENP1 FRET inh 4, SENP6 inh 48, SENP8 block-2 73*, SENP7 inh 85*, Platelet DG rel 6, SENP8 conf 38, SENP6 conf 62*, SENP7 confirm 60*, Casp3 SENP sel 72* and Luc interf 22.
`CC(=O)c1ccc(N=Nc2ccc(N)cc2)cc1` gave SENP8 block-1 46*, SENP1 FRET inh 4, SENP6 inh 75*, SENP8 block-2 49, SENP7 inh 78*, Platelet DG rel 16, SENP8 conf 60*, SENP6 conf 62*, SENP7 confirm 88*, Casp3 SENP sel 62* and Luc interf 12.
For COc1ccc(C(=O)OCC(=O)Nc2ncc([N+](=O)[O-])s2)cc1OC the results were SENP8 block-1 14, SENP1 FRET inh -14, SENP6 inh 3, SENP8 block-2 11 and SENP7 inh 8.
For O=C(O)CSCC(=O)Nc1ccc(-c2nc3ccccc3s2)cc1 the results were SENP8 block-1 -439, SENP1 FRET inh -22, SENP6 inh 94*, SENP8 block-2 92*, SENP7 inh 92*, Platelet DG rel 18, SENP8 conf 96*, SENP6 conf 96*, SENP7 confirm 101*, Casp3 SENP sel 96* and Luc interf 96*.
`O=C(Nc1ccc(Cl)cc1Cl)c1ccc(Br)o1` gave SENP8 block-1 33, SENP1 FRET inh 2, SENP6 inh 69*, SENP8 block-2 55*, SENP7 inh 46, Platelet DG rel 2, SENP8 conf -26, SENP6 conf -15, SENP7 confirm 2, Casp3 SENP sel -6 and Luc interf -6.
CCn1nccc1C(=O)Nc1cc(Cl)cc(Cl)c1 was read as SENP8 block-1 16, SENP1 FRET inh 3, SENP6 inh 30, SENP8 block-2 1, SENP7 inh 20 and Platelet DG rel 6.
Screening COc1cc(C(=O)OC(C)c2ccc(F)cc2)ccc1OCC(=O)N1CCOCC1 (stereo not drawn) returned SENP8 block-1 9, SENP1 FRET inh 0, SENP6 inh -1, SENP8 block-2 1 and SENP7 inh -6.
Screening CCCC(=O)Nc1cccc(-c2nc3ccccc3o2)c1 returned SENP8 block-1 -43, SENP1 FRET inh -1, SENP6 inh -3, SENP8 block-2 -5, SENP7 inh 4 and Platelet DG rel 2.
COc1ccc(C(c2nnnn2CC2CCCO2)N2CCN(c3ccc(F)cc3)CC2)cc1 (stereo not drawn) was read as SENP8 block-1 14, SENP1 FRET inh 1, SENP6 inh -20, SENP8 block-2 -2, SENP7 inh 2 and Platelet DG rel 11.

Screening data deposited in PubChem by several laboratories.
